Assay results as given in ChEMBL document CHEMBL4190248, “Synthesis and evaluation of N-heteroaromatic ring-based analogs of piperlongumine as potent anticancer agents” (Eur J Med Chem, 2017).
Converted amounts (≈) assume the structure as drawn. The source made the active and inactive calls. No cut-off for these calls is given here.

Tests used:
[1] = Aqueous solubility of the compound in pure water by HPLC analysis; type: physicochemical
Outline: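 Solubility was measured in pure water by HPLC on a C18 column using acetonitrile–water 60/40 (v/v) at 1.0 mL/min, with detection at 254 nm, in triplicate.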

[2] = test system: HCT-116; experiment: Antiproliferative activity against human HCT116 cells after 72 hrs by MTT assay; type: functional, cell-based; conditions: HCT-116, 72 h
[3] = test system: K562; experiment: Antiproliferative activity against human K562 cells at 10 uM after 72 hrs by MTT assay; type: functional, cell-based
[4] = test system: HCT-116; experiment: Antiproliferative activity against human HCT116 cells at 10 uM after 72 hrs by MTT assay; type: functional, cell-based
[5] = test system: A549; experiment: Antiproliferative activity against human A549 cells at 10 uM after 72 hrs by MTT assay; type: functional, cell-based
[6] = test system: Mus musculus; experiment: Toxicity in nude BALB/c mouse xenografted with human HCT116 cells assessed as effect on heart morphology at 5 mg/kg, ip administered daily for 21 days; type: organism-based; conditions: in vivo, 504 h
Outline: (§1)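 HCT-116 xenografts (1×10^7 cells s.c.) were grown in male BALB/c nude mice, 3–5 weeks old, to about 75 mm³. Mice (n = 8 per group) then received 5 mg/kg i.p. daily for 21 days. Liver, kidney, lung and heart were examined for size and morphology against vehicle-treated controls.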

[7] = test system: Mus musculus; experiment: Toxicity in nude BALB/c mouse xenografted with human HCT116 cells assessed as effect on lung morphology at 5 mg/kg, ip administered daily for 21 days; type: organism-based; conditions: in vivo, 504 h; outline: as §1
[8] = test system: HCT-8; experiment: Antiproliferative activity against human HCT8 cells after 72 hrs by MTT assay; type: functional, cell-based; conditions: HCT-8, 72 h
Outline: (§2)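 Cells were cultured overnight in RPMI 1640 + 10% FBS, then treated in triplicate with vehicle or compound across the indicated concentrations for 72 h. MTT was added for the final 4 h, formazan was dissolved in DMSO, and absorbance was read at 570 nm. Inhibition rate = (1 − OD treated/OD control) × 100%, and the IC50 was derived from it.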

[9] = test system: HCT-116; experiment: Antitumor activity against human HCT116 cells xenografted in BALB/c nude mouse assessed as reduction in tumor weight at 5 mg/kg, ip administered daily for 21 days; type: functional; set-up: scale not given: the % may be the effect or the level left
Outline: (§3)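 Male BALB/c nude mice, 3–5 weeks old, received 1×10^7 HCT-116 cells subcutaneously. Once tumors reached about 75 mm³, mice were randomized to groups of 8 and given 5 mg/kg intraperitoneally once daily for 21 days. Body weight was followed over time. At sacrifice, tumors were weighed, and inhibition (%) = (Wcontrol − Wtreated)/Wcontrol × 100. Data are mean ± SD.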

[10] = test system: Mus musculus; experiment: Toxicity in nude BALB/c mouse xenografted with human HCT116 cells assessed as effect on kidney morphology at 5 mg/kg, ip administered daily for 21 days; type: organism-based; conditions: in vivo, 504 h; outline: as §1
[11] = Cytotoxicity against human CCD-841 cells assessed as reduction in cell viability after 72 hrs by MTT assay; type: cell-based; conditions: CCD-841, 72 h; outline: as §2
[12] = test system: HCT-116; experiment: Induction of intracellular ROS generation in human HCT116 cells at 10 uM after 3 hrs by DCFH-DA-dye based fluorescence microscopy; type: functional, cell-based
Outline: (§4)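 Cells were treated in triplicate with 10 µM compound or with vehicle DMSO (0.1%, v/v) for 3 h. Intracellular ROS was detected with a fluorescent probe, the legend citing DCFH-DA and the methods citing dihydroethidium (300/610 nm). Signals were read on a fluorescence microplate reader and imaged by fluorescence microscopy.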

[13] = test system: Mus musculus; experiment: Toxicity in nude BALB/c mouse xenografted with human HCT116 cells assessed as effect on lung size at 5 mg/kg, ip administered daily for 21 days; type: organism-based; conditions: in vivo, 504 h; outline: as §1
[14] = test system: HT-29; experiment: Antiproliferative activity against human HT-29 cells after 72 hrs by MTT assay; type: functional, cell-based; conditions: HT-29, 72 h; outline: as §2
[15] = Aqueous solubility of the compound in PBS buffer at pH 5 by HPLC analysis; type: physicochemical
[16] = test system: Mus musculus; experiment: Toxicity in nude BALB/c mouse xenografted with human HCT116 cells assessed as effect on liver size at 5 mg/kg, ip administered daily for 21 days; type: organism-based; conditions: in vivo, 504 h; outline: as §1
[17] = test system: Mus musculus; experiment: Toxicity in nude BALB/c mouse xenografted with human HCT116 cells assessed as effect on kidney size at 5 mg/kg, ip administered daily for 21 days; type: organism-based; conditions: in vivo, 504 h; outline: as §1
[18] = test system: Mus musculus; experiment: Toxicity in nude BALB/c mouse xenografted with human HCT116 cells assessed as effect on heart size at 5 mg/kg, ip administered daily for 21 days; type: organism-based; conditions: in vivo, 504 h; outline: as §1
[19] = test system: Mus musculus; experiment: Toxicity in nude BALB/c mouse xenografted with human HCT116 cells assessed as effect on liver morphology at 5 mg/kg, ip administered daily for 21 days; type: organism-based; conditions: in vivo, 504 h; outline: as §1
[20] = Induction of intracellular ROS generation in human CCD-841 cells at 10 uM after 3 hrs by DCFH-DA-dye based fluorescence microscopy; type: cell-based; outline: as §4
[21] = test system: Mus musculus; experiment: Toxicity in nude BALB/c mouse xenografted with human HCT116 cells assessed as reduction in body weight at 5 mg/kg, ip administered daily for 21 days; type: organism-based; conditions: in vivo, 504 h; outline: as §3

solubility [1]	IC50 [2]	SMILES	Activity [3]	Activity [4]	Activity [5]	further results
40.4 µg/mL (≈ 177 µM)		O=C1C=CCCN1C(=O)/C=C/c1ccccn1				
46.2 µg/mL (≈ 202 µM)	7.05 µM	O=C1C=CCCN1C(=O)/C=C/c1ccncc1	Active	Active	Active	
	0.47 µM	O=C(/C=C/c1ccc2ccccc2n1)N1CCC=C(Cl)C1=O		Active		Activity [6]: Non-Toxic; Activity [7]: Non-Toxic; IC50 [8]: 1.79 µM; Activity [9]: 52%; Activity [10]: Non-Toxic; IC50 [11]: 50.8 µM; Activity [12]: Active; Activity [13]: Non-Toxic; IC50 [14]: 0.92 µM; solubility [15]: 1990 µg/mL (≈ 6370 µM); Activity [16]: Non-Toxic; Activity [17]: Non-Toxic; Activity [18]: Non-Toxic; Activity [19]: Non-Toxic; Activity [20]: Non-Toxic; Activity [21]: Non-Toxic
1.95 µg/mL (≈ 7.01 µM)	8.17 µM	O=C1C=CCCN1C(=O)/C=C/c1cnc2ccccc2c1	Active	Active	Active	
48.2 µg/mL (≈ 198 µM)	8.9 µM	Cc1nccnc1/C=C/C(=O)N1CCC=CC1=O	Active	Active	Active	
45.3 µg/mL (≈ 198 µM)		O=C1C=CCCN1C(=O)/C=C/c1cccnc1				
1.63 µg/mL (≈ 5.14 µM)		COc1cc(/C=C/C(=O)N2CCC=CC2=O)cc(OC)c1OC [PIPLARTINE]	Active	Active	Active	Activity [9]: 53%
2.41 µg/mL (≈ 8.66 µM)	0.93 µM	O=C1C=CCCN1C(=O)/C=C/c1ccc2ccccc2n1	Active	Active	Active	
59.8 µg/mL (≈ 261 µM)	3.19 µM	O=C1C=CCCN1C(=O)/C=C/c1cnccn1	Active	Active	Active	
47.9 µg/mL (≈ 197 µM)	7.95 µM	Cc1cnc(/C=C/C(=O)N2CCC=CC2=O)cn1	Active	Active	Active	
